Test results from PubChem BioAssay AID493249 (Broad Institute, 2011).
“And” between values parts separate entries of the source, which are not always exact repeats. Equal values may be shown once. The source made the active and inactive calls.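 The calls were made as follows: active = compounds lowering cell viability with a fitted IC50 within ten times their top tested dose; inconclusive = flat viability loss of 30 to 70 percent, or poor fit; inactive = the rest.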

Test system: not listed separately
Test: viability of U2OS HRE-luciferase line – cell-based, dry powder, set 7, cytotoxicity control for HIF pathway activator project, dose response (AID 493249)
Conditions: U2OS HRE-luc cells, viability toxicity counter-screen, CellTiter-Glo; at 38 µM (top of the series)
In short: (§1)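 System: human osteosarcoma U2OS cells stably expressing 3×HRE-luciferase reporter. Medium: phenol red-free DMEM with 10% FBS. Measure: compound toxicity as loss of cell viability. Timing: 24 h cell attachment, then 24 h compound exposure, 37 °C. Dosing: 8-point 3-fold dilution series, 7.5 mM top stock. Signal: CellTiter-Glo luminescence.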
For `Cc1ccccc1CNc1nc(-c2ccccn2)nnc1-c1ccccc1`, the activity change, negative = toxicity was -17.6% (inactive).
In the case of `c1ccc(-c2nnc(-c3ccccn3)nc2NCC2CCOCC2)cc1`, the activity change, negative = toxicity is reported as 20.8% (inactive).
With `CN(C)CCNC(=O)c1cc(-c2ccccc2)on1` the activity change, negative = toxicity was 14.4% (inactive).
With `CCCCNC(=O)c1cc(-c2ccccc2)on1` the activity change, negative = toxicity was -11.5% (inactive).
For `c1ccc(-c2cnc(Nc3nc(-c4ccccn4)nnc3-c3ccccc3)s2)cc1`, the activity change, negative = toxicity was 1.53% (inactive).
With `CC(C)(C)OC(=O)N1CCN(Cc2ccc(O)c3ncccc23)CC1` the activity change, negative = toxicity was 6.17% (inactive).
For `c1ccc(-c2cccc(CNc3nc(-c4ccccn4)nnc3-c3ccccc3)c2)cc1`, the activity change, negative = toxicity was -2.36% (inactive).
In the case of `CC(C)(C)CCNc1nc(-c2ccccn2)nnc1-c1ccccc1`, the activity change, negative = toxicity is reported as -13% (inactive) and -32.8% (inactive).
For `CN1CCN(C(=O)c2cc(-c3ccccc3)on2)CC1`, the activity change, negative = toxicity was 3.42% (inactive).
For `O=C(Nc1nc(-c2ccccc2)cs1)c1cc(-c2ccccc2)on1`, the activity change, negative = toxicity was 13.9% (inactive).
In the case of `OCC1CCN(Cc2ccc(O)c3ncccc23)CC1`, the activity change, negative = toxicity is reported as -25% (inactive).
For `C[C@@H](Nc1nc(-c2ccccn2)nnc1-c1ccccc1)c1ccccc1`, the activity change, negative = toxicity was -13.6% (inactive).
For `O=C(NCC1CC1)c1cc(-c2ccccc2)on1`, the activity change, negative = toxicity was -6.03% (inactive).
For `CN(C)c1nc(-c2ccccn2)nnc1-c1ccccc1`, the activity change, negative = toxicity was 2.11% (inactive).
With `Cc1ccc(CNC(=O)c2cc(-c3ccccc3)on2)cc1` the activity change, negative = toxicity was 1.57% (inactive).
For `Cn1c(-c2ccccc2)cnc1NC(=O)c1cc(-c2ccccc2)on1`, the activity change, negative = toxicity was -8.92% (inactive).
In the case of `CC(C)(C)CCNC(=O)c1cc(-c2ccccc2)on1`, the activity change, negative = toxicity is reported as -7.02% (inactive).
For `Cc1cccc(NC(=O)c2cc(-c3ccccc3)on2)n1`, the activity change, negative = toxicity was -0.352% (inactive).
With `COc1cccc(CNc2nc(-c3ccccn3)nnc2-c2ccccc2)c1` the activity change, negative = toxicity was -14.9% (inactive).
For `Cn1c(NC(=O)c2cc(-c3ccccc3)on2)nc2ccccc21`, the activity change, negative = toxicity was -0.865% (inactive).
With `OCC1CCN(c2nc(-c3ccccn3)nnc2-c2ccccc2)CC1` the activity change, negative = toxicity was -13.9% (inactive).
In the case of `O=C(NCCCN1CCOCC1)c1cc(-c2ccccc2)on1`, the activity change, negative = toxicity is reported as 0.736% (inactive).
In the case of `Oc1ccc(CNC2CCc3ccccc32)c2cccnc12` (centres undefined), the activity change, negative = toxicity is reported as -17.9% (inactive).
With `O=C(Nc1ncc2ccccc2n1)c1cc(-c2ccccc2)on1` the activity change, negative = toxicity was -4.1% (inactive).
For `Cc1cccc(CNc2nc(-c3ccccn3)nnc2-c2ccccc2)c1`, the activity change, negative = toxicity was -16.7% (inactive).
For `O=C(Nc1cn2ccccc2n1)c1cc(-c2ccccc2)on1`, the activity change, negative = toxicity was -3.68% (inactive).
In the case of `Cc1cccc(Nc2nc(-c3ccccn3)nnc2-c2ccccc2)n1`, the activity change, negative = toxicity is reported as -12.6% (inactive).
For `O=C(NC1Cc2ccccc2C1)c1cc(-c2ccccc2)on1`, the activity change, negative = toxicity was -13.3% (inactive).
In the case of `c1ccc(-c2nnc(-c3ccccn3)nc2NCCN2CCOCC2)cc1`, the activity change, negative = toxicity is reported as -9.28% (inactive).
In the case of `O=C(c1cc(-c2ccccc2)on1)N1CCc2cccnc21`, the activity change, negative = toxicity is reported as -7.75% (inactive).
In the case of `COc1ccc(CNc2nc(-c3ccccn3)nnc2-c2ccccc2)cc1`, the activity change, negative = toxicity is reported as -2.05% (inactive).
With `c1ccc(CCNc2nc(-c3ccccn3)nnc2-c2ccccc2)cc1` the activity change, negative = toxicity was -5.99% (inactive).
For `CN1CCN(c2nc(-c3ccccn3)nnc2-c2ccccc2)CC1`, the activity change, negative = toxicity was -13.4% (inactive).
With `OCCCNc1nc(-c2ccccn2)nnc1-c1ccccc1` the activity change, negative = toxicity was 4.98% (inactive).
For `O=C(c1cc(-c2ccccc2)on1)N1CCC(N2CCOCC2)CC1`, the activity change, negative = toxicity was -9.91% (inactive).
For `Clc1cccc(CNc2nc(-c3ccccn3)nnc2-c2ccccc2)c1`, the activity change, negative = toxicity was 2.17% (inactive).
In the case of `c1ccc(-c2nnc(-c3ccccn3)nc2NCCCN2CCOCC2)cc1`, the activity change, negative = toxicity is reported as 11% (inactive).
In the case of `O=C(Nc1nnc(-c2ccccc2)s1)c1cc(-c2ccccc2)on1`, the activity change, negative = toxicity is reported as -7.07% (inactive).
With `C=CCNc1nc(-c2ccccn2)nnc1-c1ccccc1` the activity change, negative = toxicity was 3.09% (inactive).
With `Cc1ccc(NC(=O)c2cc(-c3ccccc3)on2)cn1` the activity change, negative = toxicity was -11.1% (inactive).
With `CC(Nc1nc(-c2ccccn2)nnc1-c1ccccc1)c1ccccc1` (centres undefined) the activity change, negative = toxicity was 0.427% (inactive).
With `c1ccc(-c2nnc(-c3ccccn3)nc2NCC2CC2)cc1` the activity change, negative = toxicity was 8.28% (inactive).
In the case of `O=C(c1cc(-c2ccccc2)on1)N1CCC(CO)CC1`, the activity change, negative = toxicity is reported as 1.17% (inactive).
For `O=C(Nc1ncc(-c2ccccc2)o1)c1cc(-c2ccccc2)on1`, the activity change, negative = toxicity was 1.41% (inactive).
For `Cc1ccc(CNc2nc(-c3ccccn3)nnc2-c2ccccc2)cc1`, the activity change, negative = toxicity was -15.4% (inactive).
With `O=C(NC1CCc2ccccc2C1)c1cc(-c2ccccc2)on1` (centres undefined) the activity change, negative = toxicity was -10.6% (inactive).
With `Oc1ccc(CNC2Cc3ccccc3C2)c2cccnc12` the activity change, negative = toxicity was 0.726% (inactive).
In the case of `O=C(Nc1cnc2ccccc2c1)c1cc(-c2ccccc2)on1`, the activity change, negative = toxicity is reported as 0.164% (inactive).
With `O=C(Nc1ccc2ccccc2n1)c1cc(-c2ccccc2)on1` the activity change, negative = toxicity was 9.02% (inactive).
For `O=C(c1cc(-c2ccccc2)on1)N1CCC(N2CCCC2)CC1`, the activity change, negative = toxicity was -8.3% (inactive).
For `c1ccc(-c2nnc(-c3ccccn3)nc2N2CCC(c3ccccc3)C2)cc1` (centres undefined), the activity change, negative = toxicity was -24.1% (inactive).
In the case of `O=C(NCCN1CCOCC1)c1cc(-c2ccccc2)on1`, the activity change, negative = toxicity is reported as -16.1% (inactive).
In the case of `O=C(NCCCCO)c1cc(-c2ccccc2)on1`, the activity change, negative = toxicity is reported as -16.3% (inactive).
In the case of `O=C(NCCCn1ccnc1)c1cc(-c2ccccc2)on1`, the activity change, negative = toxicity is reported as -7.78% (inactive).
In the case of `Oc1ccc(CN2CCc3ccccc3C2)c2cccnc12`, the activity change, negative = toxicity is reported as -16.2% (inactive).
For `Cc1cccc(CNC(=O)c2cc(-c3ccccc3)on2)c1`, the activity change, negative = toxicity was -1.11% (inactive).
For `O=C(Nc1nc2ccccc2s1)c1cc(-c2ccccc2)on1`, the activity change, negative = toxicity was -1.46% (inactive).
With `c1ccc(-c2nnc(-c3ccccn3)nc2N2CCC(C3CCCCC3)C2)cc1` (centres undefined) the activity change, negative = toxicity was 14.5% (inactive).
With `Oc1ccc(CN2CCC(Cc3ccccc3)CC2)c2cccnc12` the activity change, negative = toxicity was -14.5% (inactive).
With `O=C(NCCCO)c1cc(-c2ccccc2)on1` the activity change, negative = toxicity was -3.27% (inactive).
With `c1ccc(-c2nnc(-c3ccccn3)nc2NCC2CCCCC2)cc1` the activity change, negative = toxicity was -26% (inactive).
With `O=C(NCC1CCCCC1)c1cc(-c2ccccc2)on1` the activity change, negative = toxicity was 0.869% (inactive).
For `c1ccc(-c2nnc(-c3ccccn3)nc2NCc2cccnc2)cc1`, the activity change, negative = toxicity was 40.2% (inactive).
With `N#CC1(c2ccccc2)CCN(Cc2ccc(O)c3ncccc23)CC1` the activity change, negative = toxicity was 7.2% (inactive).
In the case of `O=C(NCc1ccccc1)c1cc(-c2ccccc2)on1`, the activity change, negative = toxicity is reported as -7.7% (inactive).
In the case of `COc1ccccc1N1CCN(Cc2ccc(O)c3ncccc23)CC1`, the activity change, negative = toxicity is reported as -18.6% (inactive).
In the case of `c1ccc(-c2nnc(-c3ccccn3)nc2NCCc2ccccn2)cc1`, the activity change, negative = toxicity is reported as 4.22% (inactive).
For `Cc1ccccc1CNC(=O)c1cc(-c2ccccc2)on1`, the activity change, negative = toxicity was -4.19% (inactive).

Test system: U2OS HRE-luc cells, viability toxicity counter-screen, CellTiter-Glo
Test: as above
Conditions: not given
In short: as §1
With `c1ccc(-c2nnc(-c3ccccn3)nc2N2CCN(c3ccncc3)CC2)cc1` the IC50 was > 38 µM (inactive).
In the case of `c1ccc(-c2nnc(-c3ccccn3)nc2Nc2nc3ccccc3s2)cc1`, the IC50 is reported as > 38 µM (inactive).
Compound `Cn1c(-c2ccccc2)cnc1Nc1nc(-c2ccccn2)nnc1-c1ccccc1` has an IC50 of 34.8 µM.
For `c1ccc(-c2nnc(-c3ccccn3)nc2N2CCC(N3CCOCC3)CC2)cc1`, the IC50 was > 38 µM (inactive).
With `Oc1ccc(CN2CCC3CCCCC3C2)c2cccnc12` (centres undefined) the IC50 was > 38 µM (inactive).
With `O=C(NCCN1CCCCC1)c1cc(-c2ccccc2)on1` the IC50 was > 38 µM (inactive).
For `CC1CN(Cc2ccc(O)c3ncccc23)CC(C)O1` (centres undefined), the IC50 was > 38 µM (inactive).
With `c1ccc(-c2nnc(Nc3nc(-c4ccccn4)nnc3-c3ccccc3)s2)cc1` the IC50 was > 38 µM (inactive).
For `c1ccc(-c2csc(Nc3nc(-c4ccccn4)nnc3-c3ccccc3)n2)cc1`, the IC50 was > 38 µM (inactive).
In the case of `c1ccc(-c2nnc(-c3ccccn3)nc2NCc2ccccn2)cc1`, the IC50 is reported as > 38 µM (inactive).
For `O=C(c1cc(-c2ccccc2)on1)N1CCN(c2ccncc2)CC1`, the IC50 was > 38 µM (inactive).
